Screens: PubChem BioAssay, several laboratories
UPR XBP1 act – activators of adaptive arm of unfolded protein response (XBP1) | 330,000 compounds, 0.33% hits | activation, % at 20 µM | CHO-XBP1 luciferase reporter, IRE1-XBP1 UPR activation, luminescence; percent of tunicamycin response, DMSO as zero;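 active means versus positive control, 20 µM dose yields 30% or more activation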
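Test system: CHO-XBP1 luciferase reporter cells | Buffer or medium: Serum-containing F12 medium, 10% FBS | Schedule: 6 h compound exposure at 37 °C, 5% CO2 | Detection: Steady-Glo luciferase glow luminescence, 10 min after reagent addition | Read-out basis: Activation, % of tunicamycin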
CHOP UPR activ – activators of apoptotic arm of unfolded protein response (CHOP); CHO-CHOP luciferase reporter, UPR activation, luminescence; percent of tunicamycin response over DMSO baseline; activation, % at 10 µM; 330,000 compounds, 0.34% hits;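 active means at 10 µM dose, activation of 40% or more, normalized to positive control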
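Evaluation: % reporter activation, DMSO baseline versus tunicamycin full activation; System: CHO-CHOP luciferase reporter cell line; Input: 500 cells/well; Incubation: 6 h compound treatment, 37 °C; Measured by: Steady-Glo luciferase luminescence; Dosing: one dose, 10 µM in 0.5% DMSO; Buffer or medium: F12 medium, 10% FBS; Benchmarks: positive tunicamycin 10 µg/mL, negative DMSO alone.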
CSC inhib – blocks cancer stem cells; cancer stem cell-like cells viability, luminescence; inhibition, % at 7.5 µM; 300,000 compounds, 1.1% hits; AID 2717; in the data active means inhibition above about 75%; tested in HMLE shEcad cells
T cruzi repl – T. cruzi replication inhibition; 300,000 compounds, 1.4% hits; T. cruzi beta-gal in NIH3T3, luminescence, 90 h; inhibition, % (test concentration not listed);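 active means mean inhibition across valid replicates above about 55%, limit read from the data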;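 further: signal also drops with host cell toxicity which is not excluded here; higher percent means less beta-gal luminescence so fewer parasites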
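Assay system: NIH/3T3 host cells with β-galactosidase reporter T. cruzi; input: 5,000 host fibroblasts per well; compound: single 50 nL compound addition per well in DMSO; timing: ≥90 h infection period, 3 h prior cell attachment; measured by: GalScreen β-gal luminescence, detergent lysis, 60 min; evaluation: percent inhibition of parasite-derived β-gal signal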
Beta cell apopt – beta cell apoptosis inhibition | AID 435005 | 300,000 compounds, 0.8% hits | protection from apoptosis, % (test concentration not listed) | INS-1E cytokine-induced death, ATP luminescence, 48 h; percent of positive-control rescue, neutral wells zero;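 active means Every replicate reaches about 75%, or at least half do and their mean reaches it too, limit read from the data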;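 further: higher means more ATP so stronger rescue from cytokine killing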
Mdm2-MdmX inh – inhibitors of human Mdm2/MdmX interaction; SaOS-2 split-luciferase Mdm2/MdmX complementation, luminescence; inhibition, % at 8 µM; 330,000 compounds, 3% hits;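 active means inhibition of at least 50% at 8 µM in the primary screen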
UPR CHOP confirm – confirmation of apoptotic unfolded protein response (CHOP) activators; shares compounds with CHOP UPR activ; CHO-CHOP cells, CHOP-luciferase reporter luminescence; percent of tunicamycin response, DMSO as zero; activation, % at 10 µM; 1,000 compounds, 64% hits; in the data active means activation above about 33%
UPR XBP1 confirm – confirmation of adaptive unfolded protein response (XBP1) activators; shares compounds with UPR XBP1 act; CHO-XBP1 IRE1-XBP1 luciferase reporter, luminescence; activation, % at 20 µM; 1,000 compounds, 63% hits;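 active means reporter signal at least 30% of the positive control's activation in two or more of four replicate wells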
Mdm2 MdmX conf – human Mdm2/MdmX binding inhibition, confirmed; luminescent assay; 10,000 compounds, 55% hits; shares compounds with Mdm2-MdmX inh; inhibition, % at 8 µM; AID 489028; in the data active means inhibition above about 40%
Full FLuc ctr – inhibits full-length luciferase, flagging false Mdm2/MdmX hits | inhibition, % at 8 µM | shares compounds with Mdm2-MdmX inh | 6,200 compounds, 77% hits | AID 504607 | SaOS-2 full-length luciferase counterscreen, luminescence;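 active means mean inhibition at 8 µM reaching about 37%, which flags the compound as non-specific, limit read from the data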;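 further: p53-null SaOS-2 cells with luciferase driven by a doxycycline-inducible promoter; compound on cells about two nights before reading with doxycycline added after day one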
A number is an active result; . = inactive; / = no result shown; ! = not confirmed by another sample. A selection: hits, their analogues and other compounds. The true share with any hit is near 5%.

SMILES	UPR XBP1 act	CHOP UPR activ	CSC inhib	T cruzi repl	Beta cell apopt	Mdm2-MdmX inh	Mdm2 MdmX conf	Full FLuc ctr	others
N=c1c2c(n(Cc3ccc(Cl)cc3Cl)c3c1CCC3)CCCC2	.	.	.	.	120.9	82.2	.	58.9
CCN(CC)S(=O)(=O)c1ccc(NN=C(C#N)C#N)cc1	.	.	.	.	.	.	/	/
N#Cc1cc2c(nc1SCC(=O)Nc1cc(Cl)ccc1Cl)C1CCN2CC1	.	.	.	.	.	84.1	98.7	.
C[C@@H]1CCC2[C@@H](C)C(=O)O[C@@H]3OC4(C)CCC1[C@@]23OO4 (some centres undefined)	.	.	.	/	.	.	/	/
Cc1cc(N=Nc2ccccc2C)ccc1N	.	.	.	.	.	.	/	/
CCCn1cc(CN2CCCC(C(=O)c3cccc(OC)c3)C2)c(C)n1 (centres undefined)	.	.	.	.	.	.	/	/
CCCCCc1cc(O)c2c3c(c(=O)oc2c1)CN(C)CC3	.	.	84.0	.	.	.	/	/
COc1ccccc1N1CCN(CCc2ccccc2)CC1	.	.	.	.	.	.	/	/
Cc1ccc(S(=O)(=O)NP(=O)(Oc2ccccc2)Oc2ccccc2)cc1	.	.	.	.	.	.	/	/
O=c1[nH]c(=O)n(Cc2ccccc2Cl)c(O)c1/C=C1/C=CC=N1	.	.	.	.	.	.	/	/
O=C(CCCN1CCC2(CC1)C(=O)NCN2c1ccccc1)c1ccc(F)cc1	.	.	.	.	.	63	.	/
COc1cc(C)c(CNCCc2c[nH]c3ccccc23)cc1C	.	.	.	.	.	64.3	.	/
Cc1ncc(CN2CCCC(C(=O)c3ccc(C(C)(C)C)cc3)C2)s1 (centres undefined)	.	.	.	.	.	.	/	/
c1ccc2c(c1)CSc1ccccc1C2C1=NCCN1 (centres undefined)	.	.	.	.	.	.	/	/
COc1ccc2c(c1)C13CCCC[C@@H]1C(C2)N(C)CC3 (some centres undefined)	.	.	.	.	.	51	.	/
CCOC(=O)c1c(C)n(Cc2ccccc2)c2ccc(OCC(O)Cn3nc(C)nc3C)cc12 (centres undefined)	.	.	.	.	/	.	/	/
CCn1nc(/C=C/c2ccccc2)nc2c(=O)n(C)c(=O)nc1-2	.	.	/	60.2	/	97.4	85.1	.
N#CC(C#N)=NNc1ccc(-n2ccc(C(F)(F)F)n2)cc1	.	.	.	.	102	94	73	.
CCCCCn1c(N)c(C(=O)NCCN2CCOCC2)c2nc3ccccc3nc21	.	.	.	.	.	.	/	/
Cn1c(O)c(Cc2ccc(OCc3ccccc3)cc2)c(=O)n(C)c1=O	.	.	.	.	.	.	/	/
COc1ccc(N2C(=O)/C(=C/c3ccc(N(C)C)o3)C(=O)NC2=S)cc1	.	.	.	.	.	.	/	/
CC(C)c1ccc(N2C(=O)NC(=O)/C(=C\C=C\c3ccco3)C2=O)cc1	.	250.2	99.0	.	.	55.7	.	/	UPR CHOP confirm=254.1
Cc1cccc(N2C(=O)NC(=O)/C(=C\c3cnc(-c4ccccc4)nc3)C2=O)c1	.	.	.	.	.	.	/	/
C[C@@H]1O[C@@H](O[C@@H]2C=C3CCC4C(CC[C@]5(C)[C@@H](c6ccc(=O)oc6)CC[C@]45O)[C@@]3(C)CC2)[C@H](O)[C@H](O)[C@H]1O (some centres undefined)	.	.	100.7	/	.	83.1	81.3	49.1
COc1ccc(CCNC(=O)c2c(N)n(CCN3CCOCC3)c3nc4ccccc4nc23)cc1OC	.	.	.	.	.	54	.	/
SMILES	UPR XBP1 act	CHOP UPR activ	CSC inhib	T cruzi repl	Beta cell apopt	Mdm2-MdmX inh	Mdm2 MdmX conf	Full FLuc ctr	others
O=C(Cc1ccccc1F)N1CCN(CC(=O)N2CCCC2)CC1	.	.	.	/	.	.	/	/
COc1ccc(C(=O)c2nc3ccccc3n2C(C)C)cc1	.	.	.	.	.	.	/	/
O=C1NC(=O)N(Cc2ccccc2)C(=O)/C1=C/C=C/c1ccco1	.	.	90.0	.	.	.	/	/
COc1ccc2c(c1O)[C@]13CCN(C)[C@H](C2)[C@@H]1CCC(=O)C3	.	.	.	.	.	.	/	/
CCN1/C(=C\C=C\C2=[N+](CC)c3ccccc3C2(C)C)C(C)(C)c2ccccc21	.	46.3	92.7	54.8	118.6	97.1	96.2	.	UPR CHOP confirm=.
CN1C(=O)/C(=C/c2cccn2-c2ccc3ccccc3c2)C(=O)NC1=S	115.5	145.3	.	.	.	100.5	.	/	UPR CHOP confirm=151.1;UPR XBP1 confirm=.
COC(=O)C1=C(c2c(C)noc2C)C[C@@H]2CC[C@H]1N2C(=O)NCc1ccco1	.	.	.	/	.	.	/	/
CCCCn1c(=O)c(C(=O)Nc2cnccn2)c(O)c2ccccc21	.	.	.	.	.	57	.	89
CC12CCC3C(CC=C4CC(O)CCC43C)C1C/C(=C\c1ccccc1F)C2=O (centres undefined)	.	.	99	.	.	78	.	/
Cc1ccc(/C=C2\C(=O)NC(=S)N(c3ccc(F)cc3)C2=O)s1	.	393.3	.	.	.	79.9	.	/	UPR CHOP confirm=.
COC(=O)C(C)Oc1cc(C)cc2oc(=O)c3c(c12)CCC3 (centres undefined)	.	.	.	.	.	52.3	.	/
O=[N+]([O-])c1ccc(NC2CCN(Cc3ccccc3)CC2)c2ccncc12	.	.	.	60.0	.	63.9	.	/
COc1cc2nc(CN3CC=C(c4ccccc4)CC3)[nH]c(=O)c2cc1OC	.	.	89.8	.	.	78.6	68.4	113.0
COC(=O)C1=C(c2ccc(OCc3ccccc3)cc2)C[C@@H]2CC[C@H]1N2C(=O)NC1CCN(Cc2ccccc2)CC1	.	.	.	/	78.1	85.5	53.8	61.6
Cc1c(C(=O)c2cccc3ccccc23)c2cccc3c2n1[C@H](CN1CCOCC1)CO3	.	58.2	100.1	72.3	/	91.5	57.4	93.5	UPR CHOP confirm=39.8
